{"source": "ChEMBL document CHEMBL4311948", "about": "“Exploring the Natural Piericidins as Anti-Renal Cell Carcinoma Agents Targeting Peroxiredoxin 1” (J Med Chem, 2019)", "key": {"OS-RC-2": {"test_system": "OS-RC-2", "assay": "Cytotoxicity against human OS-RC2 cells assessed as reduction in cell viability measured after 72 hrs by CCK8 assay", "format": "functional, cell-based", "conditions": "OS-RC-2, 72 h", "how_it_was_run": "(§1)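 Cells were grown in 10% FBS medium: MEM for ACHN, RPMI1640 for OS-RC-2 and 786-O, DMEM for HK-2. They were seeded at 400–800 cells/well in 384-well plates and treated with a range of compound concentrations or solvent control, with sorafenib as positive control. After 72 h, CCK-8 absorbance was read at 450 nm in triplicate, and IC50 was taken from dose-response curves.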"}, "786-0": {"test_system": "786-0", "assay": "Cytotoxicity against human 786-O cells assessed as reduction in cell viability measured after 72 hrs by CCK8 assay", "format": "functional, cell-based", "conditions": "786-0, 72 h", "how_it_was_run": "as §1"}, "HK-2": {"test_system": "HK-2", "assay": "Cytotoxicity against human HK2 cells assessed as reduction in cell viability measured after 72 hrs by CCK8 assay", "format": "cell-based", "conditions": "HK-2, 72 h", "how_it_was_run": "as §1"}, "ACHN [1]": {"test_system": "ACHN", "assay": "Cytotoxicity against human ACHN cells harboring shPRDX1 gene assessed as reduction in cell viability measured after 72 hrs by CCK8 assay", "format": "functional, cell-based", "conditions": "Homo sapiens, ACHN, 72 h; read-out: IC50", "how_it_was_run": "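Transfectants were selected with puromycin (1 μg/mL), and knockdown was confirmed by immunoblot. Viability was read by CCK-8 after 72 h of compound exposure in 384-well plates at 400–800 cells/well in MEM with 10% FBS, and IC50 was taken from dose-response curves.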"}, "ACHN [2]": {"test_system": "ACHN", "assay": "Down regulation of HK2 mRNA expression in human ACHN cells at 25 to 50 nM measured after 24 hrs by qRT-PCR analysis", "format": "functional, cell-based"}, "ACHN [3]": {"test_system": "ACHN", "assay": "Down regulation of SLC2A1 mRNA expression in human ACHN cells at 25 to 50 nM measured after 24 hrs by qRT-PCR analysis", "format": "functional, cell-based"}, "ACHN [4]": {"test_system": "ACHN", "assay": "Down regulation of LDHA mRNA expression in human ACHN cells at 25 to 50 nM measured after 24 hrs by qRT-PCR analysis", "format": "functional, cell-based"}, "ACHN [5]": {"test_system": "ACHN", "assay": "Down regulation of MET mRNA expression in human ACHN cells at 25 to 50 nM measured after 24 hrs by qRT-PCR analysis", "format": "functional, cell-based"}, "[6]": {"molecular_target": "T1, Peroxiredoxin-1 (Homo sapiens) (UniProt Q06830)", "T1 sequence (whole entry)": "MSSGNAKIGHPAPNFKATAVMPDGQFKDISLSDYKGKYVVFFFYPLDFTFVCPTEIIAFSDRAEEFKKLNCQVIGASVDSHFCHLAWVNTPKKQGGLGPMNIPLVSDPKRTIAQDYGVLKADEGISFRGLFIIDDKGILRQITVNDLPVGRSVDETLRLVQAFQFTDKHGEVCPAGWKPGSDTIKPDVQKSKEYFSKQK", "assay": "Activation of PRDX1 in human ACHN cells assessed as reduction in reactive oxygen species level at 25 to 50 nM measured after 24 hrs by Cell-rox reagent-based flow cytometry", "how_it_was_run": "(§2)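 ACHN cells grown 24 h in MEM + 10% FBS, reseeded at 2 × 10^4 cells/well and exposed to 0, 25 or 50 nM for 24 h. Harvested cells loaded with CellROX oxidative stress reagent 5 μM, 30 min at 37 °C in the dark, then read by flow cytometry. shPRDX1 line: stable knockdown selected with puromycin (1 μg/mL) before dosing. Mean ± SD.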"}, "ACHN [7]": {"test_system": "ACHN", "assay": "Antioxidant activity in human ACHN cells harboring shPRDX1 gene assessed as reduction in reactive oxygen species level at 25 to 50 nM measured after 24 hrs by Cell-rox reagent-based flow cytometry", "format": "functional", "how_it_was_run": "as §2"}, "ACHN [8]": {"test_system": "ACHN", "assay": "Antiproliferative activity against human ACHN cells assessed as inhibition of cell proliferation at 50 nM measured after 24 to 72 hrs by holographic microscopy", "format": "functional, cell-based", "how_it_was_run": "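2×10^5 ACHN cells plated per well and allowed to adhere 24 h. 50 nM then added. Label-free digital holographic microscopy (Holomonitor M4) automatically tracked cell movement, morphology and thickness over time.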"}, "ACHN [9]": {"test_system": "ACHN", "assay": "Induction of apoptosis in human ACHN cells assessed as early apoptotic cells at 50 nM measured after 24 hrs by Annexin V-FITC/propidium iodide staining based flow cytometry (reference value: 0%)", "format": "functional"}, "ACHN [10]": {"test_system": "ACHN", "assay": "Induction of apoptosis in human ACHN cells assessed as viable cells at 50 nM measured after 48 hrs by Annexin V-FITC/propidium iodide staining based flow cytometry (reference value: 99.9%)", "format": "functional", "conditions": "read-out: Activity"}, "ACHN [11]": {"test_system": "ACHN", "assay": "Induction of apoptosis in human ACHN cells assessed as late apoptotic cells at 50 nM measured after 48 hrs by Annexin V-FITC/propidium iodide staining based flow cytometry (reference value: 0%)", "format": "functional"}, "ACHN [12]": {"test_system": "ACHN", "assay": "Selectivity ratio of IC50 for cytotoxicity against human ACHN cells harboring shPRDX1 gene to IC50 for Cytotoxicity against human ACHN cells", "format": "functional"}, "ACHN [13]": {"test_system": "ACHN", "assay": "Up regulation of nuclear PRDX1 expression in human ACHN cells at 25 to 50 nM measured after 24 hrs by immunoblot analysis", "format": "functional, cell-based", "how_it_was_run": "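ACHN cells treated 24 h with 25 or 50 nM, then nuclear and cytosolic extracts prepared. Lysis in RIPA buffer, BCA quantitation, 30–50 μg protein resolved on 10% or 12% gels. Blotted with anti-PRDX1 (1:1000) and β-actin (1:3000), band ratio PRDX1/β-actin reported as fold change. Mean ± SD.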"}, "[14]": {"molecular_target": "T1, Peroxiredoxin-1 (Homo sapiens)", "assay": "Induction of PRDX1 nuclear translocation in human ACHN cells at 25 to 50 nM measured after 24 hrs by DAPI staining-based microscopic analysis", "format": "cell-based", "how_it_was_run": "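ACHN cells exposed 24 h to 25 or 50 nM, fixed in 4% paraformaldehyde 10 min and permeabilised with 0.5% Triton X-100. Blocked with 10% FBS, 4 °C, 12 h. Stained with anti-PRDX1 overnight, FITC secondary 2 h RT, DAPI nuclear counterstain. Confocal imaging scored mean fluorescence intensity (n = 9).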"}, "ACHN [15]": {"test_system": "ACHN", "assay": "Antitumor activity against human ACHN cells xenografted in Balb/c nu/nu mouse assessed as tumor weight at 0.8 mg/kg, ip administered once daily for 21 days measured post-last dose by caliper method (reference value: 0.55 +/- 0.13 g)", "format": "functional", "how_it_was_run": "(§3)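 Male athymic Balb/c nu/nu mice, four weeks old, acclimatised 1 week. 10^7 ACHN cells in 0.2 mL PBS injected into the right flank. At about 150 mm3, mice randomised into PBS control or 0.8 mg/kg groups, dosed ip daily for three weeks. Tumours measured by caliper (volume = 0.5 × L × W²) with body weight recorded. Endpoint tumour weight, sections stained by H&E and TUNEL. Tissue lysed for immunoblot.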"}, "[16]": {"assay": "Toxicity in Balb/c nu/nu mouse xenografted with human ACHN cells assessed as decrease in body weight at 0.8 mg/kg, ip administered once daily for 21 days", "format": "organism-based", "conditions": "in vivo, 504 h", "how_it_was_run": "as §3"}, "Mus musculus": {"test_system": "Mus musculus", "assay": "Up regulation of PRDX1 expression in human ACHN cells xenografted Balb/c nu/nu mouse at 0.8 mg/kg, ip administered once daily for 21 days measured post-last dose by immunoblot analysis", "format": "functional, organism-based", "how_it_was_run": "as §3"}, "ACHN [17]": {"test_system": "ACHN", "assay": "Antitumor activity against human ACHN cells xenografted in Balb/c nu/nu mouse assessed as tumor growth inhibition at 0.8 mg/kg, ip administered once daily for 21 days measured post-last dose by TUNEL staining-based assay", "format": "functional, organism-based", "how_it_was_run": "as §3"}, "ACHN [18]": {"test_system": "ACHN", "assay": "Antitumor activity against human ACHN cells xenografted in Balb/c nu/nu mouse assessed as tumor growth inhibition at 0.8 mg/kg, ip administered once daily for 21 days measured post-last dose by H and E staining-based assay", "format": "functional, organism-based", "how_it_was_run": "as §3"}}, "note": "Active and inactive are the calls of the source. The rule behind the calls is not given here."}
{"smiles": "C/C=C(\\C)[C@H](O)[C@H](C)/C=C(C)/C=C/C/C(C)=C/Cc1nc(OC)c(OC)c(O)c1C", "note": "[PIERICIDIN A]", "values": [{"measurement": "IC50", "setting": "OS-RC-2", "result": 5.2, "unit": "µM"}, {"measurement": "IC50", "setting": "786-0", "result": 30, "unit": "µM"}, {"measurement": "IC50", "setting": "HK-2", "result": "> 100", "unit": "µM"}, {"measurement": "IC50", "setting": "ACHN [1]", "result": 1.6, "unit": "µM"}, {"measurement": "Activity", "setting": "ACHN [2]", "result": "Active"}, {"measurement": "Activity", "setting": "ACHN [3]", "result": "Active"}, {"measurement": "Activity", "setting": "ACHN [4]", "result": "Active"}, {"measurement": "Activity", "setting": "ACHN [5]", "result": "Active"}, {"measurement": "Activity", "setting": "[6]", "result": "Active"}, {"measurement": "Activity", "setting": "ACHN [7]", "result": "Active"}, {"measurement": "Activity", "setting": "ACHN [8]", "result": "Active"}, {"measurement": "Activity", "setting": "ACHN [9]", "result": 0.9, "unit": "%"}, {"measurement": "viability at 0.05 µM", "setting": "ACHN [10]", "result": 15.9, "unit": "%"}, {"measurement": "Activity", "setting": "ACHN [11]", "result": 7.4, "unit": "%"}, {"measurement": "Ratio IC50", "setting": "ACHN [12]", "result": 4}, {"measurement": "Activity", "setting": "ACHN [13]", "result": "Active"}, {"measurement": "Activity", "setting": "[14]", "result": "Active"}, {"measurement": "Activity", "setting": "ACHN [15]", "result": 0.28, "unit": "g"}, {"measurement": "Activity", "setting": "[16]", "result": "Non-Toxic"}, {"measurement": "Activity", "setting": "Mus musculus", "result": "Active"}, {"measurement": "TGI", "setting": "ACHN [17]", "result": "Active"}, {"measurement": "TGI", "setting": "ACHN [18]", "result": "Active"}]}
